Measurements: ChEMBL document CHEMBL2401736, “HCV NS5A replication complex inhibitors. Part 5: discovery of potent and pan-genotypic glycinamide cap derivatives” (Bioorg Med Chem Lett, 2013)

Key:
[1] = system: Hepatitis C virus; test: Antiviral activity against Hepatitis C virus genotype 1b by FRET assay; format: functional, organism-based, Hepacivirus hominis
Outline: (§1)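 EC50 values are means of at least two experiments, with at most threefold variation between them.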

[2] = system: Hepatitis C virus; test: Antiviral activity against Hepatitis C virus genotype 1a by ELISA; format: functional, organism-based, Hepacivirus hominis, subtype 1a; outline: as §1
[3] = system: Bovine viral diarrhea virus 1; test: Antiviral activity against Bovine viral diarrhea virus by luciferase assay; format: functional, organism-based; outline: as §1
[4] = Dissociation constant, pKa of the compound in MeOH/H2O at pH 2 to 11; format: physicochemical
Outline: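 pKa found by potentiometric titration over pH 2–11 in varying MeOH/H2O mixtures.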

[5] = Bovine viral diarrhea virus isolates and strains

## O=C(C(=O)N1CCC[C@H]1C(=O)Nc1ccc(/C=C/c2ccc(NC(=O)[C@@H]3CCCN3C(=O)C(=O)c3ccccc3)cc2)cc1)c1ccccc1
[1]; Hepatitis C virus, genotype 1b
  EC50: 4.6 nM
[2]; Hepatitis C virus, subtype 1a
  EC50: 447 nM
[3]; [5]
  EC50: > 10 µM

## C[C@@H](C(=O)N1CCC[C@H]1C(=O)Nc1ccc(/C=C/c2ccc(NC(=O)[C@@H]3CCCN3C(=O)[C@H](C)c3ccccc3)cc2)cc1)c1ccccc1
[2]; Hepatitis C virus, subtype 1a
  EC50: 772 nM
[3]; [5]
  EC50: 2.5 µM

## C[C@H](C(=O)N1CCC[C@H]1C(=O)Nc1ccc(/C=C/c2ccc(NC(=O)[C@@H]3CCCN3C(=O)[C@@H](C)c3ccccc3)cc2)cc1)c1ccccc1
[2]; Hepatitis C virus, subtype 1a
  EC50: > 10000 nM
[3]; [5]
  EC50: > 10 µM

## O=C(Nc1ccc(/C=C/c2ccc(NC(=O)[C@@H]3CCCN3C(=O)[C@H](O)C3CCCCC3)cc2)cc1)[C@@H]1CCCN1C(=O)[C@H](O)C1CCCCC1
[1]; Hepatitis C virus, genotype 1b
  EC50: < 4.6 nM
[2]; Hepatitis C virus, subtype 1a
  EC50: 4650 nM
[3]; [5]
  EC50: > 10 µM

## O=C(Nc1ccc(/C=C/c2ccc(NC(=O)[C@@H]3CCCN3C(=O)[C@@H](O)C3CCCCC3)cc2)cc1)[C@@H]1CCCN1C(=O)[C@@H](O)C1CCCCC1
[1]; Hepatitis C virus, genotype 1b
  EC50: 63 nM
[2]; Hepatitis C virus, subtype 1a
  EC50: 970 nM
[3]; [5]
  EC50: 6.74 µM

## N[C@@H](C(=O)N1CCC[C@H]1C(=O)Nc1ccc(C#Cc2ccc(NC(=O)[C@@H]3CCCN3C(=O)[C@H](N)c3ccccc3)cc2)cc1)c1ccccc1
[1]; Hepatitis C virus, genotype 1b
  EC50: < 4.6 nM
[2]; Hepatitis C virus, subtype 1a
  EC50: 910 nM
[3]; [5]
  EC50: 3.76 µM

## N[C@H](C(=O)N1CCC[C@H]1C(=O)Nc1ccc(C#Cc2ccc(NC(=O)[C@@H]3CCCN3C(=O)[C@@H](N)c3ccccc3)cc2)cc1)c1ccccc1
[1]; Hepatitis C virus, genotype 1b
  EC50: < 4.6 nM
[2]; Hepatitis C virus, subtype 1a
  EC50: > 9400 nM
[3]; [5]
  EC50: > 10 µM

## CN(C)[C@@H](C(=O)N1CCC[C@H]1C(=O)Nc1ccc(C#Cc2ccc(NC(=O)[C@@H]3CCCN3C(=O)[C@@H](c3ccccc3)N(C)C)cc2)cc1)c1ccccc1
[1]; Hepatitis C virus, genotype 1b
  EC50: < 4.6 nM
[2]; Hepatitis C virus, subtype 1a
  EC50: < 4.6 nM
[3]; [5]
  EC50: 1.9 µM

## CN(C)[C@H](C(=O)N1CCC[C@H]1C(=O)Nc1ccc(C#Cc2ccc(NC(=O)[C@@H]3CCCN3C(=O)[C@H](c3ccccc3)N(C)C)cc2)cc1)c1ccccc1
[1]; Hepatitis C virus, genotype 1b
  EC50: < 4.6 nM
[2]; Hepatitis C virus, subtype 1a
  EC50: 628 nM
[3]; [5]
  EC50: 1.2 µM

## CCN(C)C(C(=O)N1CCC[C@H]1C(=O)Nc1ccc(C#Cc2ccc(NC(=O)[C@@H]3CCCN3C(=O)C(c3ccccc3)N(C)CC)cc2)cc1)c1ccccc1 (stereo partly specified)
[1]; Hepatitis C virus, genotype 1b
  EC50: ≤ 0.13 nM
[2]; Hepatitis C virus, subtype 1a
  EC50: 7.9 nM
[3]; [5]
  EC50: 2.79 µM

## O=C(Nc1ccc(C#Cc2ccc(NC(=O)[C@@H]3CCCN3C(=O)[C@@H](c3ccccc3)N3CCCC3)cc2)cc1)[C@@H]1CCCN1C(=O)[C@@H](c1ccccc1)N1CCCC1
[1]; Hepatitis C virus, genotype 1b
  EC50: < 4.6 nM
[4]
  pKa: 8.1
[2]; Hepatitis C virus, subtype 1a
  EC50: 19 nM
[3]; [5]
  EC50: 1.38 µM

## O=C(Nc1ccc(C#Cc2ccc(NC(=O)[C@@H]3CCCN3C(=O)C(c3ccccc3)N3CC[C@H](O)C3)cc2)cc1)[C@@H]1CCCN1C(=O)C(c1ccccc1)N1CC[C@H](O)C1 (stereo partly specified)
[1]; Hepatitis C virus, genotype 1b
  EC50: 0.5 nM
[2]; Hepatitis C virus, subtype 1a
  EC50: 3 nM
[3]; [5]
  EC50: > 10 µM

## O=C(Nc1ccc(C#Cc2ccc(NC(=O)[C@@H]3CCCN3C(=O)C(c3ccccc3)N3CC[C@@H](O)C3)cc2)cc1)[C@@H]1CCCN1C(=O)C(c1ccccc1)N1CC[C@@H](O)C1 (stereo partly specified)
[1]; Hepatitis C virus, genotype 1b
  EC50: 0.094 nM
[2]; Hepatitis C virus, subtype 1a
  EC50: 1.4 nM
[3]; [5]
  EC50: 3.28 µM

## O=C(Nc1ccc(C#Cc2ccc(NC(=O)[C@@H]3CCCN3C(=O)[C@@H](c3ccccc3)N3CCOCC3)cc2)cc1)[C@@H]1CCCN1C(=O)[C@@H](c1ccccc1)N1CCOCC1
[1]; Hepatitis C virus, genotype 1b
  EC50: < 4.6 nM
[4]
  pKa: 4.6
[2]; Hepatitis C virus, subtype 1a
  EC50: 125 nM
[3]; [5]
  EC50: > 10 µM

## CC(=O)N1CCN(C(C(=O)N2CCC[C@H]2C(=O)Nc2ccc(C#Cc3ccc(NC(=O)[C@@H]4CCCN4C(=O)C(c4ccccc4)N4CCN(C(C)=O)CC4)cc3)cc2)c2ccccc2)CC1 (stereo partly specified)
[1]; Hepatitis C virus, genotype 1b
  EC50: 0.42 nM
[2]; Hepatitis C virus, subtype 1a
  EC50: 37 nM
[3]; [5]
  EC50: > 10 µM

## O=C1CN(C(C(=O)N2CCC[C@H]2C(=O)Nc2ccc(C#Cc3ccc(NC(=O)[C@@H]4CCCN4C(=O)C(c4ccccc4)N4CCNC(=O)C4)cc3)cc2)c2ccccc2)CCN1 (stereo partly specified)
[1]; Hepatitis C virus, genotype 1b
  EC50: < 4.6 nM
[4]
  pKa: 2.5
[2]; Hepatitis C virus, subtype 1a
  EC50: 388 nM

## CN(C)[C@H](Cc1ccccc1)C(=O)N1CCC[C@H]1C(=O)Nc1ccc(C#Cc2ccc(NC(=O)[C@@H]3CCCN3C(=O)[C@@H](Cc3ccccc3)N(C)C)cc2)cc1
[1]; Hepatitis C virus, genotype 1b
  EC50: < 4.6 nM
[2]; Hepatitis C virus, subtype 1a
  EC50: 1290 nM
[3]; [5]
  EC50: 1.73 µM

## CN(C)[C@@H](Cc1ccccc1)C(=O)N1CCC[C@H]1C(=O)Nc1ccc(C#Cc2ccc(NC(=O)[C@@H]3CCCN3C(=O)[C@H](Cc3ccccc3)N(C)C)cc2)cc1
[1]; Hepatitis C virus, genotype 1b
  EC50: 500 nM
[2]; Hepatitis C virus, subtype 1a
  EC50: 3240 nM
[3]; [5]
  EC50: 1.49 µM

## CC(C)(C)OC(=O)N[C@@H](C(=O)N1CCC[C@H]1C(=O)Nc1ccc(C#Cc2ccc(NC(=O)[C@@H]3CCCN3C(=O)[C@H](NC(=O)OC(C)(C)C)c3ccccc3)cc2)cc1)c1ccccc1
[1]; Hepatitis C virus, genotype 1b
  EC50: 0.002 nM
[2]; Hepatitis C virus, subtype 1a
  EC50: 245 nM
[3]; [5]
  EC50: > 10 µM

## CC(C)(C)OC(=O)N[C@H](C(=O)N1CCC[C@H]1C(=O)Nc1ccc(C#Cc2ccc(NC(=O)[C@@H]3CCCN3C(=O)[C@@H](NC(=O)OC(C)(C)C)c3ccccc3)cc2)cc1)c1ccccc1
[1]; Hepatitis C virus, genotype 1b
  EC50: < 4.6 nM
[2]; Hepatitis C virus, subtype 1a
  EC50: > 10000 nM
[3]; [5]
  EC50: > 10 µM

## CC(C)OC(=O)N[C@@H](C(=O)N1CCC[C@H]1C(=O)Nc1ccc(C#Cc2ccc(NC(=O)[C@@H]3CCCN3C(=O)[C@H](NC(=O)OC(C)C)c3ccccc3)cc2)cc1)c1ccccc1
[1]; Hepatitis C virus, genotype 1b
  EC50: 0.28 nM
[2]; Hepatitis C virus, subtype 1a
  EC50: 137 nM
[3]; [5]
  EC50: > 10 µM

## CCCOC(=O)N[C@@H](C(=O)N1CCC[C@H]1C(=O)Nc1ccc(C#Cc2ccc(NC(=O)[C@@H]3CCCN3C(=O)[C@H](NC(=O)OCCC)c3ccccc3)cc2)cc1)c1ccccc1
[1]; Hepatitis C virus, genotype 1b
  EC50: 0.16 nM
[2]; Hepatitis C virus, subtype 1a
  EC50: 88 nM
[3]; [5]
  EC50: > 10 µM

## CCOC(=O)N[C@@H](C(=O)N1CCC[C@H]1C(=O)Nc1ccc(C#Cc2ccc(NC(=O)[C@@H]3CCCN3C(=O)[C@H](NC(=O)OCC)c3ccccc3)cc2)cc1)c1ccccc1
[1]; Hepatitis C virus, genotype 1b
  EC50: 0.018 nM
[2]; Hepatitis C virus, subtype 1a
  EC50: 114 nM
[3]; [5]
  EC50: > 10 µM

## CC(C)C(=O)N[C@@H](C(=O)N1CCC[C@H]1C(=O)Nc1ccc(C#Cc2ccc(NC(=O)[C@@H]3CCCN3C(=O)[C@H](NC(=O)C(C)C)c3ccccc3)cc2)cc1)c1ccccc1
[1]; Hepatitis C virus, genotype 1b
  EC50: 0.002 nM
[2]; Hepatitis C virus, subtype 1a
  EC50: 70 nM
[3]; [5]
  EC50: > 10 µM

## CS(=O)(=O)N[C@@H](C(=O)N1CCC[C@H]1C(=O)Nc1ccc(C#Cc2ccc(NC(=O)[C@@H]3CCCN3C(=O)[C@H](NS(C)(=O)=O)c3ccccc3)cc2)cc1)c1ccccc1
[1]; Hepatitis C virus, genotype 1b
  EC50: < 4.6 nM
[2]; Hepatitis C virus, subtype 1a
  EC50: 71 nM
[3]; [5]
  EC50: > 10 µM

## C[C@@](O)(C(=O)N1CCC[C@H]1C(=O)Nc1ccc(Br)cc1)c1ccccc1
[1]; Hepatitis C virus, genotype 1b
  EC50: 380 nM
[2]; Hepatitis C virus, subtype 1a
  EC50: > 1300 nM

## O=C(Nc1ccc(/C=C/c2ccc(NC(=O)[C@@H]3CCCN3C(=O)c3nccc4ccccc34)cc2)cc1)[C@@H]1CCCN1C(=O)c1nccc2ccccc12
[1]; Hepatitis C virus, genotype 1b
  EC50: 22 nM
[2]; Hepatitis C virus, subtype 1a
  EC50: 390 nM
[3]; [5]
  EC50: > 10 µM

## CC(=O)N(C)C(C(=O)N1CCC[C@H]1C(=O)Nc1ccc(C#Cc2ccc(NC(=O)[C@@H]3CCCN3C(=O)C(c3ccccc3)N(C)C(C)=O)cc2)cc1)c1ccccc1 (single isomer, unassigned; diastereomer 1)
[1]
  EC50: 57 nM
[2]
  EC50: 2450 nM

## O=C(Nc1ccc(C#Cc2ccc(NC(=O)[C@@H]3CCCN3C(=O)C(c3ccccc3)N3CCC(O)CC3)cc2)cc1)[C@@H]1CCCN1C(=O)C(c1ccccc1)N1CCC(O)CC1 (single isomer, unassigned; diastereomer 2)
[1]
  EC50: 4.6 nM
[2]
  EC50: 600 nM
[3]
  EC50: 2.97 µM

## CN1CCN(C(C(=O)N2CCC[C@H]2C(=O)Nc2ccc(C#Cc3ccc(NC(=O)[C@@H]4CCCN4C(=O)C(c4ccccc4)N4CCN(C)CC4)cc3)cc2)c2ccccc2)CC1 (single isomer, unassigned; diastereomer 2)
[1]
  EC50: 4.4 nM
[2]
  EC50: 2700 nM
[3]
  EC50: 1.36 µM

## CN(C)C(C)(C(=O)N1CCC[C@H]1C(=O)Nc1ccc(C#Cc2ccc(NC(=O)[C@@H]3CCCN3C(=O)C(C)(c3ccccc3)N(C)C)cc2)cc1)c1ccccc1 (single isomer, unassigned; diastereomer 2)
[1]; Hepatitis C virus, genotype 1b
  EC50: < 4.6 nM
[2]
  EC50: 1080 nM
[3]; [5]
  EC50: 0.769 µM

## CC(=O)N(C)C(C(=O)N1CCC[C@H]1C(=O)Nc1ccc(C#Cc2ccc(NC(=O)[C@@H]3CCCN3C(=O)C(c3ccccc3)N(C)C(C)=O)cc2)cc1)c1ccccc1 (single isomer, unassigned; diastereomer 2)
[1]
  EC50: 632 nM
[2]
  EC50: > 5000 nM
[3]; [5]
  EC50: > 10 µM

## CN(C)C(C)(C(=O)N1CCC[C@H]1C(=O)Nc1ccc(C#Cc2ccc(NC(=O)[C@@H]3CCCN3C(=O)C(C)(c3ccccc3)N(C)C)cc2)cc1)c1ccccc1 (stereo in doubt; 5l.1)
[2]
  EC50: 100 nM
[3]
  EC50: 0.697 µM
